Measurements reported in ChEMBL document CHEMBL3217692, “Synthesis and cytotoxicity evaluation of novel pyrido[3,4-d]pyrimidine derivatives as potential anticancer agents” (2012).

Test system: 786-0
Test: Cytotoxicity against human 786-0 cells assessed as cell growth at 10 uM after 48 hrs by sulforhodamine B assay relative to control
Assay type: functional
Conditions: 786-0, 48 h, read-out: Activity
Procedure, shortened: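 Adherent cells were grown in RPMI 1640 with 5% FBS and 2 mM L-glutamine, seeded at 5000–40 000 cells/well by doubling time, and held 24 h at 37 °C, 5% CO2 before drug. Time-zero plates were TCA-fixed. Compound in DMSO, single dose 10 μM, 48 h. Cells were fixed with cold TCA (final 10%, 60 min, 4 °C) and stained with 0.4% SRB. Bound dye was dissolved in 10 mM Tris base and read at 515 nm. Percent growth was derived from time-zero, control and treated absorbances.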

**Q.** How did the growth at 10 µM turn out when `COc1nccc2c(-c3cccc(F)c3)nc(N)nc12` was run?
**A.** 100%
